Values after ≈ are worked out from the molar mass of the structure shown.
Key:
Type in all cases: functional
Staphylococcus aureus [1] = assay: Antibacterial activity against Staphylococcus aureus CCM 4516/08 after 24 hrs by microbroth dilution method; conditions: CCM 4516/08, 24 h
Method in brief: (§1)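 Microbroth dilution modified per M07-A07 in Mueller-Hinton broth, pH 7.4 (±0.2). Inoculum in sterile water adjusted to 0.5 McFarland. MIC taken as growth reduction of at least 90% (IC90) versus control, read visually and at 540 nm after 24 and 48 h incubation in the dark.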

Staphylococcus aureus [2] = assay: Antibacterial activity against Staphylococcus aureus CCM 4516/08 after 48 hrs by microbroth dilution method; conditions: CCM 4516/08, 48 h
Method in brief: (§2)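 Microdilution broth method modified after M07-A07 in Mueller-Hinton broth adjusted to pH 7.4 (±0.2). Inoculum prepared in sterile water to 0.5 McFarland (1.5 × 10^8 CFU/mL). MIC taken as growth reduction versus control (IC95 per table header), read visually and spectrophotometrically at 540 nm after 24 and 48 h incubation in the dark.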

Staphylococcus aureus [3] = assay: Antibacterial activity against methicillin-resistant Staphylococcus aureus H 5996/08 after 24 hrs by microbroth dilution method; conditions: H 5996/08, 24 h; method in brief: as §2
Staphylococcus aureus [4] = assay: Antibacterial activity against methicillin-resistant Staphylococcus aureus H 5996/08 after 48 hrs by microbroth dilution method; conditions: H 5996/08, 48 h; method in brief: as §2
[5] = system: Staphylococcus epidermidis; assay: Antibacterial activity against Staphylococcus epidermidis H 6966/08 after 24 hrs by microbroth dilution method; conditions: H 6966/08, 24 h; method in brief: as §1
[6] = system: Staphylococcus epidermidis; assay: Antibacterial activity against Staphylococcus epidermidis H 6966/08 after 48 hrs by microbroth dilution method; conditions: H 6966/08, 48 h; method in brief: as §1
Enterococcus sp. [7] = assay: Antibacterial activity against Enterococcus sp. J 14365/08 after 24 hrs by microbroth dilution method; conditions: J 14365/08, 24 h; method in brief: as §1
Enterococcus sp. [8] = assay: Antibacterial activity against Enterococcus sp. J 14365/08 after 48 hrs by microbroth dilution method; conditions: J 14365/08, 48 h; method in brief: as §1
Escherichia coli [9] = assay: Antibacterial activity against Escherichia coli CCM 4517 after 24 hrs by microbroth dilution method; conditions: CCM 4517, 24 h; method in brief: as §1
Escherichia coli [10] = assay: Antibacterial activity against Escherichia coli CCM 4517 after 48 hrs by microbroth dilution method; conditions: CCM 4517, 48 h; method in brief: as §1
Klebsiella pneumoniae [11] = assay: Antibacterial activity against Klebsiella pneumoniae D 11750/08 after 24 hrs by microbroth dilution method; conditions: D 11750/08, 24 h; method in brief: as §1
Klebsiella pneumoniae [12] = assay: Antibacterial activity against Klebsiella pneumoniae D 11750/08 after 48 hrs by microbroth dilution method; conditions: D 11750/08, 48 h; method in brief: as §1
Klebsiella pneumoniae [13] = assay: Antibacterial activity against ESBL-positive Klebsiella pneumoniae J 14368/08 after 24 hrs by microbroth dilution method; conditions: J 14368/08, 24 h; method in brief: as §1
Klebsiella pneumoniae [14] = assay: Antibacterial activity against ESBL-positive Klebsiella pneumoniae J 14368/08 after 48 hrs by microbroth dilution method; conditions: J 14368/08, 48 h; method in brief: as §1
Candida albicans [15] = assay: Antifungal activity against Candida albicans ATCC 44859 after 24 hrs by microbroth dilution method; conditions: ATCC 44859, 24 h
Candida albicans [16] = assay: Antifungal activity against Candida albicans ATCC 44859 after 48 hrs by microbroth dilution method; conditions: ATCC 44859, 48 h
Candida tropicalis [17] = assay: Antifungal activity against Candida tropicalis 156 after 24 hrs by microbroth dilution method; conditions: Candida tropicalis, 156, 24 h
Candida tropicalis [18] = assay: Antifungal activity against Candida tropicalis 156 after 48 hrs by microbroth dilution method; conditions: Candida tropicalis, 156, 48 h
Pichia kudriavzevii [19] = assay: Antifungal activity against Candida krusei E28 after 24 hrs by microbroth dilution method; conditions: E28, 24 h
Pichia kudriavzevii [20] = assay: Antifungal activity against Candida krusei E28 after 48 hrs by microbroth dilution method; conditions: E28, 48 h
Nakaseomyces glabratus [21] = assay: Antifungal activity against Candida glabrata 20/I after 24 hrs by microbroth dilution method
Nakaseomyces glabratus [22] = assay: Antifungal activity against Candida glabrata 20/I after 48 hrs by microbroth dilution method
Trichosporon asahii [23] = assay: Antifungal activity against Trichosporon asahii 1188 after 24 hrs by microbroth dilution method; conditions: Trichosporon asahii, 1188, 24 h
Trichosporon asahii [24] = assay: Antifungal activity against Trichosporon asahii 1188 after 48 hrs by microbroth dilution method; conditions: Trichosporon asahii, 1188, 48 h
Lichtheimia corymbifera [25] = assay: Antifungal activity against Absidia corymbifera 272 after 24 hrs by microbroth dilution method; conditions: Lichtheimia corymbifera, 272, 24 h
Lichtheimia corymbifera [26] = assay: Antifungal activity against Absidia corymbifera 272 after 48 hrs by microbroth dilution method; conditions: Lichtheimia corymbifera, 272, 48 h
[27] = system: Trichophyton mentagrophytes; assay: Antifungal activity against Trichophyton mentagrophytes 445 after 72 hrs by microbroth dilution method; conditions: Trichophyton mentagrophytes, 445, 72 h
[28] = system: Trichophyton mentagrophytes; assay: Antifungal activity against Trichophyton mentagrophytes 445 after 120 hrs by microbroth dilution method; conditions: Trichophyton mentagrophytes, 445, 120 h

Row | SMILES | MIC (Staphylococcus aureus [1]) [µM] | MIC (Staphylococcus aureus [2]) [µM] | MIC (Staphylococcus aureus [3]) [µM] | MIC (Staphylococcus aureus [4]) [µM] | MIC [5] [µM] | MIC [6] [µM] | MIC (Candida albicans [15]) [µM] | MIC (Candida albicans [16]) [µM] | MIC (Candida tropicalis [17]) [µM] | MIC (Candida tropicalis [18]) [µM] | MIC (Pichia kudriavzevii [19]) [µM] | MIC (Pichia kudriavzevii [20]) [µM] | MIC (Nakaseomyces glabratus [21]) [µM] | MIC (Nakaseomyces glabratus [22]) [µM] | MIC (Trichosporon asahii [23]) [µM] | MIC (Trichosporon asahii [24]) [µM] | MIC (Lichtheimia corymbifera [25]) [µM] | MIC (Lichtheimia corymbifera [26]) [µM] | MIC [27] [µM] | MIC [28] [µM] | other results
1 | O=C(Nc1ccccc1)Oc1ccccc1C(=O)Nc1ccccc1 | 500 (≈ 166 µg/mL) | 500 (≈ 166 µg/mL) | 500 (≈ 166 µg/mL) | 500 (≈ 166 µg/mL) | 500 (≈ 166 µg/mL) | 500 (≈ 166 µg/mL) | > 500 | > 500 | > 500 | > 500 | > 500 | > 500 | > 500 | > 500 | > 500 | > 500 | > 500 | > 500 | 125 (≈ 41.5 µg/mL) | 125 (≈ 41.5 µg/mL) | MIC (Enterococcus sp. [7]): > 500 µM; MIC (Enterococcus sp. [8]): > 500 µM; MIC (Escherichia coli [9]): > 500 µM; MIC (Escherichia coli [10]): > 500 µM; MIC (Klebsiella pneumoniae [11]): > 500 µM; MIC (Klebsiella pneumoniae [12]): > 500 µM; MIC (Klebsiella pneumoniae [13]): > 500 µM; MIC (Klebsiella pneumoniae [14]): > 500 µM
2 | O=C(NCc1ccccc1)Oc1ccccc1C(=O)Nc1ccccc1 | 250 (≈ 86.6 µg/mL) | 250 (≈ 86.6 µg/mL) | 500 (≈ 173 µg/mL) | 500 (≈ 173 µg/mL) | 500 (≈ 173 µg/mL) | 500 (≈ 173 µg/mL) | 125 (≈ 43.3 µg/mL) | 125 (≈ 43.3 µg/mL) | 125 (≈ 43.3 µg/mL) | 125 (≈ 43.3 µg/mL) | 125 (≈ 43.3 µg/mL) | 125 (≈ 43.3 µg/mL) | 250 (≈ 86.6 µg/mL) | 250 (≈ 86.6 µg/mL) | 125 (≈ 43.3 µg/mL) | 125 (≈ 43.3 µg/mL) | > 500 | > 500 | 15.6 (≈ 5.41 µg/mL) | 15.6 (≈ 5.41 µg/mL) | MIC (Enterococcus sp. [7]): > 500 µM; MIC (Enterococcus sp. [8]): > 500 µM; MIC (Escherichia coli [9]): > 500 µM; MIC (Escherichia coli [10]): > 500 µM; MIC (Klebsiella pneumoniae [11]): > 500 µM; MIC (Klebsiella pneumoniae [12]): > 500 µM; MIC (Klebsiella pneumoniae [13]): > 500 µM; MIC (Klebsiella pneumoniae [14]): > 500 µM
3 | O=C(NCCc1ccccc1)Oc1ccccc1C(=O)Nc1ccccc1 | 125 (≈ 45.1 µg/mL) | 125 (≈ 45.1 µg/mL) | 125 (≈ 45.1 µg/mL) | 125 (≈ 45.1 µg/mL) | 125 (≈ 45.1 µg/mL) | 125 (≈ 45.1 µg/mL) | > 500 | > 500 | > 500 | > 500 | 125 (≈ 45.1 µg/mL) | 125 (≈ 45.1 µg/mL) | 250 (≈ 90.1 µg/mL) | 250 (≈ 90.1 µg/mL) | > 500 | > 500 | > 500 | > 500 | 62.5 (≈ 22.5 µg/mL) | 62.5 (≈ 22.5 µg/mL) | MIC (Enterococcus sp. [7]): > 500 µM; MIC (Enterococcus sp. [8]): > 500 µM; MIC (Escherichia coli [9]): > 500 µM; MIC (Escherichia coli [10]): > 500 µM; MIC (Klebsiella pneumoniae [11]): > 500 µM; MIC (Klebsiella pneumoniae [12]): > 500 µM; MIC (Klebsiella pneumoniae [13]): > 500 µM; MIC (Klebsiella pneumoniae [14]): > 500 µM
4 | C[C@@H]1[C@H](O)[C@@H](C)/C=C/C=C/C=C/C=C/C=C/C=C/C=C/[C@H](O[C@@H]2O[C@H](C)[C@@H](O)[C@H](N)[C@@H]2O)C[C@@H]2O[C@](O)(C[C@@H](O)C[C@@H](O)[C@H](O)CC[C@@H](O)C[C@@H](O)CC(=O)O[C@H]1C)C[C@H](O)[C@H]2C(=O)O [AMPHOTERICIN B] |  |  |  |  |  |  | 0.12 (≈ 0.111 µg/mL) | 0.49 (≈ 0.453 µg/mL) | 1.95 (≈ 1.8 µg/mL) | 1.95 (≈ 1.8 µg/mL) | 1.95 (≈ 1.8 µg/mL) | 1.95 (≈ 1.8 µg/mL) | 0.98 (≈ 0.906 µg/mL) | 1.95 (≈ 1.8 µg/mL) | 0.49 (≈ 0.453 µg/mL) | 0.98 (≈ 0.906 µg/mL) | 7.81 (≈ 7.22 µg/mL) | 7.81 (≈ 7.22 µg/mL) | 1.95 (≈ 1.8 µg/mL) | 1.95 (≈ 1.8 µg/mL) | 
5 | OC(Cn1cncn1)(Cn1cncn1)c1ccc(F)cc1F [FLUCONAZOLE] |  |  |  |  |  |  | 0.24 (≈ 0.0735 µg/mL) | 0.24 (≈ 0.0735 µg/mL) | > 500 | > 500 | 125 (≈ 38.3 µg/mL) | 250 (≈ 76.6 µg/mL) | 31.2 (≈ 9.57 µg/mL) | 500 (≈ 153 µg/mL) | 250 (≈ 76.6 µg/mL) | 500 (≈ 153 µg/mL) | > 500 | > 500 | 7.81 (≈ 2.39 µg/mL) | 125 (≈ 38.3 µg/mL) | 
6 | CC1(C)S[C@@H]2[C@H](NC(=O)Cc3ccccc3)C(=O)N2[C@H]1C(=O)O [PENICILLIN G] | 0.98 (≈ 0.328 µg/mL) | 0.98 (≈ 0.328 µg/mL) | 62.5 (≈ 20.9 µg/mL) | 125 (≈ 41.8 µg/mL) | 250 (≈ 83.6 µg/mL) | 250 (≈ 83.6 µg/mL) |  |  |  |  |  |  |  |  |  |  |  |  |  |  | MIC (Enterococcus sp. [7]): 7.81 µM (≈ 2.61 µg/mL); MIC (Enterococcus sp. [8]): 15.6 µM (≈ 5.22 µg/mL); MIC (Escherichia coli [9]): 125 µM (≈ 41.8 µg/mL); MIC (Escherichia coli [10]): 125 µM (≈ 41.8 µg/mL); MIC (Klebsiella pneumoniae [11]): 500 µM (≈ 167 µg/mL); MIC (Klebsiella pneumoniae [12]): 500 µM (≈ 167 µg/mL); MIC (Klebsiella pneumoniae [13]): > 500 µM; MIC (Klebsiella pneumoniae [14]): > 500 µM
